The series can be described thus: Toxicity liver stage against HepG2, at 10uM. Type of series: cell-based. More on the design: test concentration 10 uM, cell line HepG2-A16-CD81EGFP. Conditions: human, HepG2-A16-CD81EGFP cells; read-out: INHIBITION
The method in brief: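 Uninfected HepG2-A16-CD81EGFP cells, 3 × 10^3 per well, 1536-well, plated on prespotted compound at 10 μM final, parasite-free screening media added to match infected plates; puromycin 10 μM positive, DMSO 0.5% negative; run in parallel with 48 h PbLuc assay at 37 °C, 5% CO2; viability by CellTiter-Glo luminescence, normalized to controls.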
For `CS(=O)(=O)NCc1cn2c(n1)CN(Cc1cccnc1)CC2`, the cytotoxicity at 10 µM was -103%.
The result for `CCCc1n[nH]c(C2CN(C(=O)c3ccc[nH]3)CCO2)n1` (stereo unspecified) reads -9.29%; that for `Cc1cccnc1NC(=O)c1ccc(F)c(S(=O)(=O)NC2CC2)c1`, 1.77%.
Regarding `Cc1ccccc1-c1cc(C(=O)NCCN2CCCS2(=O)=O)[nH]n1`, the cytotoxicity at 10 µM was -12.9%.
As for `Cc1c2c(C(F)F)cc(SCC(=O)O)nc2nn1C`, the cytotoxicity at 10 µM is -9.38%.
As to `CCOc1cc(C)nc(N2CCN(C(=O)c3cn[nH]c3CC)CC2)n1`, the cytotoxicity at 10 µM is -2%.
`CCn1cc(CN2C[C@@H]3CCCN3C[C@@H]2CCSC)cn1`: the cytotoxicity at 10 µM was -13.9%.
On to `Cc1ncsc1CCN(C)C(=O)CN1CC2(CCCC2)CC1=O`, for which the cytotoxicity at 10 µM is 2.19%.
For `Cc1ccc(NC2CCN(C(=O)CCCn3ccnc3C)CC2)nn1`, the cytotoxicity at 10 µM is -11.8%.
Consider `CC(C)CNC(=O)CNc1c(NCc2ccccn2)c(=O)c1=O`, for which the cytotoxicity at 10 µM is -9.06%.
In the case of `CC=C(C)C(=O)NS(=O)(=O)c1ccc(C(F)(F)F)cc1`, the cytotoxicity at 10 µM worked out at 3.12%.
`Cn1cc(C[C@H]2[C@H](O)CCN2CC2CC2)cn1`: the cytotoxicity at 10 µM was -0.516%.
For `Cc1nnc(NCc2ccc(SC(F)F)cc2)o1` the value was 6.48%; for `COC1CCN(C(=O)c2nn(-c3ccc(C(C)C)cc3)cc2O)CC1`, -42.9%.
Consider `CCc1c(C)sc2nc3n(CCN4CCCCC4)nc(SC)n3c(=O)c12`, for which the cytotoxicity at 10 µM was 2.68%.
On to `O=C(O)[C@@H]1CN(C(=O)c2cc(C3CC3)n[nH]2)C[C@H]1c1cccc(F)c1`, for which the cytotoxicity at 10 µM was -9%.
The result for `OCCN(Cc1ccno1)Cc1cc(Br)ccc1F` reads 6%.
For the molecule `Cc1nc(CN(C)C2CCN(Cc3cnc(C)s3)C2)no1` (stereo unspecified), the cytotoxicity at 10 µM is -4.8%.
Take `Cc1csc(C2CCCCN2C(=O)c2cn[nH]c2C)n1` (stereo unspecified): the cytotoxicity at 10 µM was -1.53%.
Turning to `CC(C)N(C)C(=O)C1CCN(Cc2cnc3ccccn23)CC1`, the cytotoxicity at 10 µM stood at 27.5%.
For `CC(C)n1ccc(CN2CCOC(CNc3cccnn3)C2)n1` (stereo unspecified), the cytotoxicity at 10 µM was -16.6%.
On to `Cc1[nH]c2nc(CNc3ccccc3Cl)nn2c(=O)c1C`, for which the cytotoxicity at 10 µM was -1.29%.
As for `COc1ccc(OCCN2CCC(N3CCNC3=O)CC2)cc1`, the cytotoxicity at 10 µM stood at 29.5%.
Turning to `O=C(NCc1csc(Br)c1)Nc1cn[nH]c1`, the cytotoxicity at 10 µM is 2.1%.
For `CC(C)CN1CCC2(CC1)C(=O)Nc1ccc(C(=O)NC(C)C)cc12` the value was -13.9%; for `Cc1noc(C)c1CN1CCn2cc(CNc3ccccn3)nc2C1`, -1.38%; for `O=C1CC(C2CCCCC2)c2c(n(C3CCCC3)[nH]c2=O)N1` (stereo unspecified), -5.01%.
`CCS(=O)(=O)N[C@H]1CN(Cc2noc(COC)n2)C[C@@H]1C1CC1`: the cytotoxicity at 10 µM is -3.22%.
For the molecule `Cc1nccc(-c2cccc(NCC(=O)N3CCc4sccc4C3)c2)n1`, the cytotoxicity at 10 µM worked out at 1.06%.
`CCc1ccc(O)c(C(=O)N2CCN(CC(=O)N(C)C)CC2)c1`: the cytotoxicity at 10 µM is 2.8%.
For the molecule `COCCC(=O)N1CCCC(CCC(=O)NCc2cccc(OC)c2)C1` (stereo unspecified), the cytotoxicity at 10 µM was found to be 23.1%.
For `CN(Cc1ccsc1)C(=O)Nc1ccc(S(=O)(=O)N(C)C)cc1` the value was 2.23%; for `Cc1ccc(OCCN(C)C(=O)CCCN2CCCC2=O)c(C)c1`, -8.38%.
On to `CC(C)(C)n1ncc2c1CCCC2NCc1cccc(C(N)=O)c1` (stereo unspecified), for which the cytotoxicity at 10 µM is -0.25%.
In the case of `CC(C)OCc1ncn2c1CN(Cc1ccc(F)cc1)CCC2`, the cytotoxicity at 10 µM is 1.39%.
Take `CN(C)CCNCC1COCc2c(-c3ccnn3C)nnn2C1` (stereo unspecified): the cytotoxicity at 10 µM is -99.9%.
The result for `O=C(C1COc2ccccc2C1)N(CCO)Cc1ccccc1` (stereo unspecified) reads 4.58%.
`Cc1csc(CCCNC(C)CC(=O)Nc2cccc(C)c2C)n1` (stereo unspecified): the cytotoxicity at 10 µM amounted to 5.76%.
Take `CCOc1cc(F)ccc1NC1CCN(CC(F)(F)F)C1=O` (stereo unspecified): the cytotoxicity at 10 µM was -0.302%.
For `Cc1nc(NCCN2CCCC2=O)cc(C2CN(C)CCO2)n1` (stereo unspecified), the cytotoxicity at 10 µM was -10.5%.
With `Cc1n[nH]c(C)c1C1COCCN1C(=O)c1cccc(F)c1F` (stereo unspecified), the cytotoxicity at 10 µM is -8.45%.
Turning to `Cc1csc([C@@H]2C[C@@H]3CCN(C(=O)c4cccn4C)C[C@H]3O2)n1`, the cytotoxicity at 10 µM was determined as 4.12%.
In the case of `CC[C@@]1(O)CCN(C(=O)c2ccc(OC(F)F)cc2)C[C@H]1O`, the cytotoxicity at 10 µM is 6.2%.
`CN(CCOc1ccccc1Cl)S(=O)(=O)N1CCOCC1`: the cytotoxicity at 10 µM was -3.51%.
On to `CCCN1CCN(Cc2cccc(OC(C)C)c2)[C@H]2CS(=O)(=O)C[C@H]21`, for which the cytotoxicity at 10 µM was determined as 4.77%.
As for `Cc1ccsc1-c1nccn1CCN(C)S(C)(=O)=O`, the cytotoxicity at 10 µM was -7.36%.
For the molecule `Cc1ncsc1CN1C[C@@H]2CCCO[C@@H]2[C@H](N(C)C(C)C)C1`, the cytotoxicity at 10 µM is 1.81%.
The result for `Cn1nc(C2CCCN2)c2c(C(=O)NCC(F)(F)F)cc(C3CC3)nc21` (stereo unspecified) reads 13.1%.
For the molecule `Cc1nc(CCNC(=O)NCC(O)c2cccc(Cl)c2)cs1` (stereo unspecified), the cytotoxicity at 10 µM amounted to 14%.
As for `COc1cc(C)nc(N2CCN(C(=O)CCn3cc(C)cn3)CC2)n1`, the cytotoxicity at 10 µM was -3.56%.
As for `C[C@@H]1CN(Cc2nc(Cc3ccccc3F)no2)C[C@H](C)O1`, the cytotoxicity at 10 µM amounted to 6.74%.
Turning to `O=C(c1cccnc1)N1C[C@H]2CC[C@@H](C1)N(Cc1ccc(F)cc1Cl)C2`, the cytotoxicity at 10 µM amounted to 1.17%.
Turning to `CC(C)S(=O)(=O)N1CCC(c2[nH]ncc2S(C)(=O)=O)C1` (stereo unspecified), the cytotoxicity at 10 µM is -21.5%.
As to `CN(C)C(=O)c1cccc(NC(=O)CN2CCCCC2C2OCCO2)c1` (stereo unspecified), the cytotoxicity at 10 µM is -6.95%.
`Cn1cc(C2CCCN2C(=O)c2ccc(Br)o2)cn1` (stereo unspecified): the cytotoxicity at 10 µM was -3.32%.
The result for `Cc1ccoc1C(=O)N1CC(C(=O)N2CCOCC2)C2(CCOCC2)C1` (stereo unspecified) reads -1.2%; that for `Cc1cc(CN2CCCCC2Cn2cncn2)no1` (stereo unspecified), -8.89%.
On to `COC(=O)c1ccc(NC(=O)CN2CCCCC2C2OCCO2)cc1` (stereo unspecified), for which the cytotoxicity at 10 µM came to 42.5%.
As for `Cc1cc(C)n(-c2ccc3nnc(C)n3n2)n1`, the cytotoxicity at 10 µM was 17.8%.
On to `COc1cccc2c1OCC(NC(=O)NCCC(N)=O)C2` (stereo unspecified), for which the cytotoxicity at 10 µM was -1.38%.
The result for `Cc1cnc(CN(C)C2CCN(CCCc3cnn(C)c3)C2)o1` (stereo unspecified) reads 2.61%.
For `O=C(CS(=O)(=O)C1CCCC1)NC1CCc2nccn2C1` (stereo unspecified) the value was -17%; for `Cn1ccnc1CN1CCCN(C(=O)CC(C2CC2)C2CC2)CC1`, -19.8%.
On to `c1cncc(C2COC3(CCN(Cc4ccsc4)CC3)C2)c1` (stereo unspecified), for which the cytotoxicity at 10 µM is -3.74%.
On to `c1ccc(O[C@H]2CO[C@@]3(CCN(Cc4ccc5c(c4)OCO5)C3)C2)nc1`, for which the cytotoxicity at 10 µM was -76.4%.
With `O=S(=O)(c1c(N2CCCC2)ccc2nonc12)N1CCCC1`, the cytotoxicity at 10 µM is 5.95%.
Consider `CCS(=O)(=O)CCNC(=O)[C@@]12CNC[C@@H]1CN(C1CCCC1)C2`, for which the cytotoxicity at 10 µM was -20.3%.
On to `Cc1nnc(NC(=O)CN2CCc3c(nc(C(C)C)n3C)C2)s1`, for which the cytotoxicity at 10 µM was -1.94%.
Consider `c1nc2n(c1CN1CCCCC1)CCN(C1CCOC1)CC2` (stereo unspecified), for which the cytotoxicity at 10 µM was -152%.
As for `O=C1N(Cc2ccccc2)C[C@H]2CN(Cc3ccccc3Cl)CCN12`, the cytotoxicity at 10 µM turned out to be 2.23%.
As to `O=C(Cn1nnn(-c2cccs2)c1=O)N(CC1CCOC1)C1CC1` (stereo unspecified), the cytotoxicity at 10 µM is -39.9%.
Regarding `O=C(c1ccncc1)N1CCC(c2nc(O)cc(-c3cccnc3)n2)C1` (stereo unspecified), the cytotoxicity at 10 µM is -0.0788%.
Turning to `O=C(Cn1cccnc1=O)NC(Cc1ccsc1)c1ccccn1` (stereo unspecified), the cytotoxicity at 10 µM is -5.66%.
With `CCNC(=O)CCC(=O)NC(Cc1ccccc1)c1sccc1C` (stereo unspecified), the cytotoxicity at 10 µM is -6.69%.
Turning to `CCCc1noc(C2CCN(C(=O)C3CCCO3)CC2)n1` (stereo unspecified), the cytotoxicity at 10 µM was found to be 0.12%.
For `Cc1csc(CN2CC[C@H]3C[C@@H](c4nc(C)no4)O[C@@H]3C2)n1`, the cytotoxicity at 10 µM was 3.8%.
Turning to `CN1CC(C(=O)NCc2cccnc2OCC(F)(F)F)CC1=O` (stereo unspecified), the cytotoxicity at 10 µM is -6.6%.
`CS(=O)(=O)N1CC2(CCCN(CC3CC3)C2)Cc2ccccc21` (stereo unspecified): the cytotoxicity at 10 µM stood at 2.85%.
With `CC(C)COC(=O)N1CCN(C(=O)c2ccc3nccn3c2)CC1`, the cytotoxicity at 10 µM stood at 12.6%.
For the molecule `CC(c1ccccn1)N(C)Cc1ccc(CCC(C)(C)O)cc1` (stereo unspecified), the cytotoxicity at 10 µM came out at 1.82%.
As to `CN(C)C(CNCc1nc(-c2ccsc2)no1)c1cccc(F)c1` (stereo unspecified), the cytotoxicity at 10 µM amounted to 12.9%.
`COCCN1CCN(Cc2cccc(C(N)=O)c2)CC1C` (stereo unspecified): the cytotoxicity at 10 µM was found to be 0.794%.
With `CCCc1cc(C(=O)N(C)Cc2cnc3ccccc3n2)n(C)n1`, the cytotoxicity at 10 µM was -19.3%.
Consider `CCCn1ncc(-c2ccnc(NC3CC(C)(C)NC(C)(C)C3)n2)c1C`, for which the cytotoxicity at 10 µM is 4.84%.
With `Cn1[nH]c(C2CCCN(C(=O)CO)C2)cc1=O` (stereo unspecified), the cytotoxicity at 10 µM is 2.01%.
As for `CSc1nc2ccsc2c(=O)n1CC(=O)NC1CCCCC1`, the cytotoxicity at 10 µM is 4.45%.
For `COc1ccccc1CC(=O)NC(C)c1nc2cccnc2n1C(C)C` (stereo unspecified), the cytotoxicity at 10 µM was -43.8%.
For `CCn1cc(C(=O)NCC(OC)c2cccc(Cl)c2)cn1` (stereo unspecified) the value was -8.87%.
On to `O=C(NCC(Cc1cccc(F)c1)N1CCCC1=O)c1ccccc1` (stereo unspecified), for which the cytotoxicity at 10 µM is -12.2%.
With `Cc1nc(CN2CCCC(NCCCOc3ccc(F)cc3)C2)no1` (stereo unspecified), the cytotoxicity at 10 µM was -7.03%.
The result for `Cc1ccccc1SC1CCN(C(=O)C2[C@H]3CNC[C@@H]23)CC1` (stereo partly specified) reads -10.1%; that for `O=C1CCCC2=Nc3nonc3NC(c3cccc(F)c3F)C12` (stereo unspecified), 0.285%; that for `CCNc1ccnc(NC2CCN(S(C)(=O)=O)CC2)n1`, -5.16%.
In the case of `CN(CC(=O)Nc1cc(-n2nnnc2C2CC2)ccc1F)C1CCC1`, the cytotoxicity at 10 µM came out at 8.83%.
Regarding `Cc1cc(C2CCN(S(=O)(=O)c3cn(C)cn3)CC2)ccn1`, the cytotoxicity at 10 µM is -32.6%.
Turning to `Cn1ccc(C2CCCCCN2C(=O)c2cccnc2)n1` (stereo unspecified), the cytotoxicity at 10 µM worked out at 6.16%.
